Laboratory results from the RNAGym collection of RNA variant scans (doi:10.1126/science.aae0568).
This sample holds only a part of the variants without activity.

B1: tRNA (parent)
chain: GUUCCGUUGGCGUAAUGGUAACGCGUCUCCCUCCUAAGGAGAAGACUGCGGGUUCGAGUCCCGUACGGAACG

Variants of: B1
Assay: yeast fitness relative to wild type (ratio to wild type); higher = fitter; tRNA-Arg(CCU), competitive growth, 37 C, YPD
Method in brief: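 For this measurement, the tRNA-Arg(CCU) gene was varied by chemical synthesis at a 3% per-site mutation rate across 69 sites, and each variant was placed at the native genomic locus in Saccharomyces cerevisiae. The pooled strains went through a 24-hour competition in YPD at 37°C in six parallel replicates, with amplicons from start and end populations read by 100-nucleotide paired-end sequencing. Darwinian fitness relative to wild type followed from the change in each genotype's frequency. Genotypes needed ≥ 100 starting reads, and estimates < 0.5 were set to 0.5.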
GUUCCGUUGGCGUAAUGGUAACGCGUCUCCCUCCUAAGGAGAAGCAUGCGGGUUCGAGUCCAGUACGGAACG [A45C C46A C62A] showed a yeast fitness of 0.603.
In the case of GUUCCGUUGGCGUAAUGGUAACGCGUCUCCCUCCUAAGGAGAAGCCUGCGGGUUCGAGUCCCGUACGGACCG [A45C A70C], the yeast fitness is reported as 1.05.
GUUCCGUUGGCGUAAUGGUAACGCGUCUCCCUCCUAAGGAGAAGCCUGCGGGUUCGAAUCCCGUACGGAACG [A45C G58A] showed a yeast fitness of 0.977.
In the case of GUUCCGUUGGCGUAAUGGUAACGCGUCUCCCUCCUAAGGAGAAGCCUGCGCGUUCGAGUCCCGCACGGAACG [A45C G51C U64C], the yeast fitness is reported as ≤ 0.5.
GUUCCGUUGGCGUAAUGGUAACGCGUCUCCCUCCUAAGGAGAAGCCUGCGGGUUCGUGUCCCGUCCGGAACG [A45C A57U A65C] showed a yeast fitness of 0.617.
In the case of GUUCCGUUGGCGUAAUGGUAACGCGUCUCCCUCCUAAGGAGAAUACUGCGGGUUCGAGUCCCGUACGGAACG [G44U], the yeast fitness is reported as 1.01.
GUUCCGUUGGCGUAAUGGUAACGCGUCUCCCUCCUAAGGAGAAGCCUGCGGGUUCGAGUUCCGUACGGAGCG [A45C C60U A70G] showed a yeast fitness of 0.683.
In the case of GUUCCGUUGGCGUAAUGGUAACGCGUCUCCCUCCUAAGGAGAAGCGUGCGGGUUCGAGUCCCGUACGAAACG [A45C C46G G68A], the yeast fitness is reported as 0.678.
With GUUCCGUUGGCGUAAUGGUAACGCGUCUCCCUCCUAAGGAGAAGCCUCCGGGUUCGAGUCCCGUACGGUACG [A45C G48C A69U] the yeast fitness was 0.675.
In the case of GUUCCGUUGGCGUAAUGGUAACGCGUCUCCCUCCUAAGGAGAAGCCUGUGGGUUCAAGUCCCGUACGGAACG [A45C C49U G56A], the yeast fitness is reported as 0.856.
Work on GUUCCGUUGGCGUAAUGGUAACGCGUCUCCCUCCUAAGGAGAAGCCUGCGGGUUGGAGUCCCGUACGGAACG [A45C C55G] yielded a yeast fitness of 0.528.
GUUCCGUUGGCGUAAUGGUAACGCGUCUCCCUCCUAAGGAGAAUACUGCGGGUUCGAGUCCCGUACGGACCG [G44U A70C] gave a yeast fitness of 0.813.
For GUUCCGUUGGCGUAAUGGUAACGCGUCUCCCUCCUAAGGAGAAGCCUGCGGGUUCGUGUUCCGUCCGGAACG [A45C A57U C60U A65C], the yeast fitness was ≤ 0.5.
In the case of GUUCCGUUGGCGUAAUGGUAACGCGUCUCCCUCCUAAGGAGAAGCCUGCGGGUUCGCCUCCCGUACGGAACG [A45C A57C G58C], the yeast fitness is reported as 0.602.
GUUCCGUUGGCGUAAUGGUAACGCGUCUCCCUCCUAAGGAGAAGCCUGUGGGUUCGAGUCCCAUACGGAACG [A45C C49U G63A] showed a yeast fitness of 0.74.
Variant GUUCCGUUGGCGUAAUGGUAACGCGUCUCCCUCCUAAGGAGAAGCGUGCGCGUUCGAGUCCCGUACGGAACG [A45C C46G G51C] has a yeast fitness of 0.546.
Variant GUUCCGUUGGCGUAAUGGUAACGCGUCUCCCUCCUAAGGAGAAGCCUGCGGAUUCGAGUCCCGUACGGCACG [A45C G52A A69C] has a yeast fitness of 0.568.
GUUCCGUUGGCGUAAUGGUAACGCGUCUCCCUCCUAAGGAGAAGCCUGCAGGUUCGAGUCCCGUUCGGAACG [A45C G50A A65U] gave a yeast fitness of 0.643.
For GUUCCGUUGGCGUAAUGGUAACGCGUCUCCCUCCUAAGGAGAAGCGUGAGGGUUCGAGUCCCGUACGGUACG [A45C C46G C49A A69U], the yeast fitness was ≤ 0.5.
In the case of GUUCCGUUGGCGUAAUGGUAACGCGUCUCCCUCCUAAGGAGAAGCCUGCGGGUUCGAGUCCCGUACGGUACG [A45C A69U], the yeast fitness is reported as 0.959.
With GUUCCGUUGGCGUAAUGGUAACGCGUCUCCCUCCUAAGGAGAACACUGCGGGUCCGAGUCCCGAACGAAACG [G44C U54C U64A G68A] the yeast fitness was ≤ 0.5.
Variant GUUCCGUUGGCGUAAUGGUAACGCGUCUCCCUCCUAAGGAGAAGCCUGCGGGUUCGCGUCCCGUACGGAACG [A45C A57C] has a yeast fitness of 0.573.
In the case of GUUCCGUUGGCGUAAUGGUAACGCGUCUCCCUCCUAAGGAGAAGCCUGCGGGUUCGUGUCCCGUACGGAACG [A45C A57U], the yeast fitness is reported as 0.682.
GUUCCGUUGGCGUAAUGGUAACGCGUCUCCCUCCUAAGGAGAAGCCUGCGGCUUCGAGUCCCGUACGGAACG [A45C G52C] showed a yeast fitness of 0.762.
GUUCCGUUGGCGUAAUGGUAACGCGUCUCCCUCCUAAGGAGAAGCCUGCGAGUUAGAGUCCCGUACGGAACG [A45C G51A C55A] showed a yeast fitness of 0.516.
In the case of GUUCCGUUGGCGUAAUGGUAACGCGUCUCCCUCCUAAGGAGAAGCCUGCGGGUUCGAGUCCCGUAGGGAACG [A45C C66G], the yeast fitness is reported as 0.586.
Work on GUUCCGUUGGCGUAAUGGUAACGCGUCUCCCUCCUAAGGAGAAGCCUGCAGGUUCGGGUCCCGUACGGAACG [A45C G50A A57G] yielded a yeast fitness of 0.665.
With GUUCCGUUGGCGUAAUGGUAACGCGUCUCCCUCCUAAGGAGAAGCCUCCAGGCUCGAGUCCCGUAAGGAACG [A45C G48C G50A U53C C66A] the yeast fitness was ≤ 0.5.
Work on GUUCCGUUGGCGUAAUGGUAACGCGUCUCCCUCCUAAGGAGAAGCCUGCGGGUUCGAGUACCGUACGGAACG [A45C C60A] yielded a yeast fitness of 0.62.
For GUUCCGUUGGCGUAAUGGUAACGCGUCUCCCUCCUAAGGAGAAGCCUGGGGGUUCGACUCCCGUACGGAACG [A45C C49G G58C], the yeast fitness was ≤ 0.5.
With GUUCCGUUGGCGUAAUGGUAACGCGUCUCCCUCCUAAGGAGAAGCCUGCGGACUCGAAUCCGGUACGGAACG [A45C G52A U53C G58A C62G] the yeast fitness was ≤ 0.5.
GUUCCGUUGGCGUAAUGGUAACGCGUCUCCCUCCUAAGGAGAAGCCUGCGGGUUCGAGUCACGUACGGAACG [A45C C61A] showed a yeast fitness of 0.797.
Variant GUUCCGUUGGCGUAAUGGUAACGCGUCUCCCUCCUAAGGAGAAGCCUGCGGGUUCGAGUCUCGUACGGAACG [A45C C61U] has a yeast fitness of 0.992.
For GUUCCGUUGGCGUAAUGGUAACGCGUCUCCCUCCUAAGGAGAAUACUGCGGAUUGGAGUCCCGUACGGUACG [G44U G52A C55G A69U], the yeast fitness was ≤ 0.5.
With GUUCCGUUGGCGUAAUGGUAACGCGUCUCCCUCCUAAGGAGAAGCCUGCGGGUUCGAGUACCGUAUGGAACG [A45C C60A C66U] the yeast fitness was ≤ 0.5.
For GUUCCGUUGGCGUAAUGGUAACGCGUCUCCCUCCUAAGGAGAAGCCUACGGGUUCGAGUCCCGUACGGAACG [A45C G48A], the yeast fitness was 0.828.
With GUUCCGUUGGCGUAAUGGUAACGCGUCUCCCUCCUAAGGAGAACACUGCGGGUCCGAGUCCCGUAUGGAACG [G44C U54C C66U] the yeast fitness was 0.601.
Work on GUUCCGUUGGCGUAAUGGUAACGCGUCUCCCUCCUAAGGAGAAGCCUACGGGUUCGAGUCCCGUACAGAACG [A45C G48A G67A] yielded a yeast fitness of 0.829.
